# Experimental data collected from several papers.
# Protocols differ between the studies behind these lines.
# Effect on: cell growth or viability
Compound,cell line,technique,tested at,time,measurement,result
C[C@@H]1CN(c2ccc(-c3cc(C(=O)NCCOCCOCCOCCOCCNC(=O)Cn4cc(-c5[nH]cc(C(=O)N[C@@H](CC(N)=O)c6ccc(F)c(Cl)c6)c5-c5ccc(Cl)cc5F)cn4)ccc3F)cc2NC(=O)c2c[nH]c(=O)cc2C(F)(F)F)C[C@H](C)N1C,MV4-11,,4.64 µM,5 days,viability,27%
Cc1nc(Nc2ccc3c(c2)/C(=C/c2ccccc2C)C(=O)N3)c2ccccc2n1,BEAS-2B,MTT,,,IC50,8.74 µM
C[C@@H]1CN(c2ccc(-c3cc(C(=O)NCCOCCOCCOCCOCCOCCOCCNC(=O)/C=C/c4[nH]cc(C(=O)N[C@@H](CC(N)=O)c5ccc(F)c(Cl)c5)c4-c4ccc(Cl)cc4F)ccc3F)cc2NC(=O)c2ccc(F)cc2C(F)(F)F)C[C@H](C)N1C,MV4-11,,4.64 µM,5 days,viability,43.9%
CC1(C)CCC(CN2CCN(c3ccc(C(=O)NS(=O)(=O)c4ccc(NCC5CCOCC5)c([N+](=O)[O-])c4)c(Oc4cnc5[nH]ccc5c4)c3)CC2)=C(c2ccc(Cl)cc2)C1,MV4-11,ATP luminescence,,48 h,IC50,0.012 µM
COc1cc2ncnc(Nc3ccc4c(c3)/C(=C/c3ccccc3)C(=O)N4)c2cc1OC,BEAS-2B,MTT,,,IC50,17.5 µM
C=CC(=O)NC1CCN(c2ncc3ncnc(Nc4ccc(Oc5ccc6c(c5)ncn6C)c(C)c4)c3n2)CC1,647-V,,,,EC50,2320 nM
Cc1nc(Nc2ccc3c(c2)/C(=C/c2ccccc2)C(=O)N3C)c2ccccc2n1,BEAS-2B,MTT,,,IC50,20.1 µM
Cc1c(C(=O)O)ccc2c3n(nc12)[C@@H]1[C@H](C3)N(CC2CC2)[C@@]2(C(=O)Nc3cc(Cl)ccc32)[C@H]1c1cccc(Cl)c1F,human Fibroblast,ATP luminescence,,,IC50,0.012 µM
Cc1noc2c1-c1ccccc1C(c1ccc(Cl)cc1)=N[C@H]2CC(N)=O,MV4-11,ATP luminescence,,72 h,IC50,0.412 µM
CN1Cc2c(N)cccc2C(=O)N1C1CCC(=O)NC1=O (stereo not drawn),MV4-11,CCK-8,,96 h,IC50,< 0.33 µM
C=CC(=O)N1C[C@@H](n2nc(C#Cc3c(F)cc4c(ncn4C4CC4)c3F)c(C(N)=O)c2NC)C[C@@H]1COC,RBE,MTT,,72 h,IC50,> 1 µM
Cc1nc(Nc2ccc3c(c2)CC(=O)N3)c2ccccc2n1,BEAS-2B,MTT,,,IC50,8.76 µM
CC(C)c1ccccc1[C@@H]1CCCN1C1CC2(CCN(c3ccc(C(=O)NS(=O)(=O)c4ccc(NC[C@H]5CC[C@](C)(O)CC5)c([N+](=O)[O-])c4)c(Oc4cnc5[nH]ccc5c4)c3)CC2)C1,KMS-12-PE,ATP luminescence,,48 h,IC50,0.00086 µM
Cc1nc(Nc2ccc3c(c2)C(C)(C)C(=O)N3)c2ccccc2n1,BEAS-2B,MTT,,,IC50,38.4 µM
Cn1cc(-n2cnc3c(NCc4nc5cc(Cl)c(Cl)cc5[nH]4)nc(N4CCOCC4)nc32)cn1,MDA-MB-468,,,5 days,EC50,9.21 nM
